ChEMBL document CHEMBL5120910, “Small-Molecule Gankyrin Inhibition as a Therapeutic Strategy for Breast and Lung Cancer” (J Med Chem, 2022)
The source made the active and inactive calls. The calls are words filed in the database; no cut-off is given here.

Columns and labels:
[1] = biological target: T1, 26S proteasome non-ATPase regulatory subunit 10 (Homo sapiens) (UniProt O75832); assay: Binding affinity to gankyrin (unknown origin) assessed as change in melting temperature at 300 uM by SYPRO orange staining based thermal shift assay
T1 sequence (whole entry): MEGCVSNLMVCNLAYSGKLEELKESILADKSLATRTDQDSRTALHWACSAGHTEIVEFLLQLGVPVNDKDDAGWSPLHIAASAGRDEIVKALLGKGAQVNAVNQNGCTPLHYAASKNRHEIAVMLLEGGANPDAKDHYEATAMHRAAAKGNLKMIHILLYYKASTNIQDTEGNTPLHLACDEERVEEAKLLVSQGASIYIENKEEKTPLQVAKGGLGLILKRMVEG

A549 [2] = assay: Inhibition of gankyrin-proteasome protein-protein interaction in human A549 cells assessed as increase in phosphorylated p53 level at serine 6 residue at 0.12 to 1 uM measured after 48 hrs by Western blotting analysis; assay type: cell-based; conditions: dose 0.12-1 µM
How it was run: (§1)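 Cells in 10 cm dishes treated with varying concentrations (0.5% DMSO final) or DMSO only for 48 h. Lysed in RIPA with protease/phosphatase inhibitors on ice for 60 min. 15 μg protein resolved under reducing conditions, transferred to PVDF, and probed for p53, phospho-p53 S6/S15, Rb, gankyrin and cyclophilin. Detection by HRP-secondary ECL.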

A549 [3] = assay: Inhibition of gankyrin-proteasome protein-protein interaction in human A549 cells assessed as increase in phosphorylated p53 level at serine 6 residue at 0.60 to 5 uM measured after 48 hrs by Western blotting analysis; assay type: cell-based; conditions: dose 0.6-5 µM; how it was run: as §1
A549 [4] = assay: Antiproliferative activity against human A549 cells assessed as cell growth inhibition measured after 72 hrs by MTT assay; assay type: functional, cell-based; conditions: A549, 72 h
How it was run: (§2)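 Cells seeded at 2.5 × 10^4 cells/well, allowed 24 h before dosing, then exposed to increasing concentrations (0.5% DMSO final) for 72 h at 37 °C, 5% CO2. MTT added at 1 mg/mL final in complete media for 2 h, formazan dissolved in DMSO, absorbance read at 570 nm. 6–8 repeats per treatment; IC50 from concentration–response fit.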

[5] = biological target: T1, 26S proteasome non-ATPase regulatory subunit 10 (Homo sapiens); assay: Binding affinity to gankyrin (unknown origin) expressed in Escherichia coli BL21 (DE3) expression system assessed as decrease in thermal denaturation at 1.5 uM measured at 5 to 90 degreeC by circular dichroism spectropolarimeter analysis
How it was run: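 Recombinant His-tagged gankyrin expressed in E. coli BL21(DE3) Codon+RIL (IPTG 1 mM, 25 °C, ~5 h) and purified by Ni2+-IMAC. Thermal denaturation followed by CD at 217 nm over 5–90 °C with compound at 1.5 μM.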

[6] = Cytotoxicity against HEK293 cells assessed as cell growth inhibition measured after 72 hrs by MTT assay; assay type: toxicity, cell-based; conditions: human; how it was run: as §2
[7] = Metabolic stability in human liver microsomes assessed as compound remaining preincubated for 10 mins followed by NADPH addition measured after 60 mins by HPLC analysis; assay type: ADME, Microsome; conditions: read-out: Stability
A549 [8] = assay: Inhibition of gankyrin-proteasome protein-protein interaction in human A549 cells assessed as increase in phosphorylated p53 level at serine 6 residue at 0.04 to 0.33 uM measured after 48 hrs by Western blotting analysis; assay type: cell-based; conditions: dose 0.04-0.33 µM; how it was run: as §1
A549 [9] = assay: Antitumor activity against human A549 cells tumor spheroids assessed as increase in dead cells by measuring red fluorescence intensity measured at 15 days by EthD-III staining based fluorescence microscopic analysis; assay type: functional, cell-based; conditions: dose 0.15-5 µM, time 15.0 day, DDE = dose-dependent effect
How it was run: (§3)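 Live/dead staining of 3D spheroids at day 15 after single-dose treatment: media replaced by kit reagent with calcein AM (live, green) and EthD-III (dead, red), 30 min in dark at room temperature, imaged at 4X by fluorescence microscopy. Mean ± SD, n = 4; unpaired Student's t-test.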

[10] = biological target: T1, 26S proteasome non-ATPase regulatory subunit 10 (Homo sapiens); assay: Binding affinity to gankyrin (unknown origin) expressed in Escherichia coli BL21 (DE3) expression system assessed as formation of white precipitation of the compound at 1.5 uM
A549 [11] = assay: Inhibition of gankyrin-proteasome protein-protein interaction in human A549 cells assessed as increase in phosphorylated p53 level at serine 15 residue at 0.04 to 0.33 uM measured after 48 hrs by Western blotting analysis; assay type: cell-based; conditions: dose 0.04-0.33 µM; how it was run: as §1
A549 [12] = assay: Inhibition of gankyrin-proteasome protein-protein interaction in human A549 cells assessed as increase in phosphorylated p53 level at serine 15 residue at 0.12 to 1 uM measured after 48 hrs by Western blotting analysis; assay type: cell-based; conditions: dose 0.12-1 µM; how it was run: as §1
A549 [13] = assay: Antitumor activity against human A549 cells tumor spheroids assessed as decrease in live cells by measuring green fluorescence intensity measured at 15 days by calcein AM staining based fluorescence microscopic analysis; assay type: functional, cell-based; conditions: dose 0.15-5 µM, time 15.0 day, DDE = dose-dependent effect; how it was run: as §3
A549 [14] = assay: Antitumor activity in human A549 cells cultured as 3D spheroids assessed as fold decrease in spheroid volume at 5 uM measured up to 15 days by inverted microscopic analysis; assay type: functional; conditions: time <= 15 day
How it was run: (§4)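 Spheroids formed from 2000 cells/well in ultra-low attachment U-bottom wells over 3 days, then given a single dose on day 3. Half the media was replenished every 3 days. Transmitted-light images were taken through day 15, and spheroid volume was computed from images and expressed as fold-difference. Mean ± SD, n = 8; unpaired t-test.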

A549 [15] = assay: Antitumor activity in human A549 cells cultured as 3D spheroids assessed as fold decrease in spheroid volume at 2.5 uM measured up to 15 days by inverted microscopic analysis; assay type: functional; conditions: time <= 15 day; how it was run: as §4
MDA-MB-231 = assay: Antiproliferative activity against human MDA-MB-231 cells assessed as cell growth inhibition measured after 72 hrs by MTT assay; assay type: functional, cell-based; conditions: MDA-MB-231, 72 h; how it was run: as §2
A549 [16] = assay: Inhibition of colony formation in human A549 cells at 0.3 uM incubated for 48 hrs followed by replacement of fresh media every alternative day measured after 7 days by crystal violet staining based clonogenic assay relative to control; values are per cent of control; conditions: A549, 48 h
A549 [17] = assay: Induction of cell cycle arrest in human A549 cells assessed as decrease in cell accumulation at S phase at 0.3 uM measured after 72 hrs by propidium iodide staining based flow cytometry analysis; assay type: functional
How it was run: (§5)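 Cells in 10 cm dishes treated for 72 h (0.1% DMSO final; DMSO-only control). Harvested in cold PBS, fixed in 70% ethanol at −20 °C overnight, stained with PI for 40 min at 37 °C, then analysed by flow/imaging cytometry for G0/G1, S and G2/M fractions. Mean ± SD, n = 3.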

A549 [18] = assay: Induction of cell cycle arrest in human A549 cells assessed as decrease in cell accumulation at G2/M phase at 0.3 uM measured after 72 hrs by propidium iodide staining based flow cytometry analysis; assay type: functional; how it was run: as §5
A549 [19] = assay: Antitumor activity in human A549 cells cultured as 3D spheroids assessed as fold decrease in spheroid volume at 0.15 uM measured up to 15 days by inverted microscopic analysis; assay type: functional; conditions: time <= 15 day; how it was run: as §4
A549 [20] = assay: Induction of cell cycle arrest in human A549 cells assessed as increase in cell accumulation at G0/G1 phase at 0.3 uM measured after 72 hrs by propidium iodide staining based flow cytometry analysis; assay type: functional; how it was run: as §5
[21] = biological target: T1, 26S proteasome non-ATPase regulatory subunit 10 (Homo sapiens); assay: Binding affinity to gankyrin in human A549 cells assessed as decrease in thermal stability at 0.3 uM incubated for 48 hrs followed by heat treatment at 50 to 65 degreeC by CETSA; assay type: cell-based
How it was run: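 CETSA: cells treated with compound for 48 h, then heated across a temperature range. Soluble gankyrin was detected by western blot and melt curves were constructed. Mean ± SD, n = 3.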

A549 [22] = assay: Antitumor activity in human A549 cells cultured as 3D spheroids assessed as fold decrease in spheroid volume at 0.30 uM measured up to 15 days by inverted microscopic analysis; assay type: functional; conditions: dose 0.3 µM; time <= 15 day; how it was run: as §4
A549 [23] = assay: Antitumor activity in human A549 cells cultured as 3D spheroids assessed as fold decrease in spheroid volume at 0.5 uM measured up to 15 days by inverted microscopic analysis; assay type: functional; conditions: time <= 15 day; how it was run: as §4
A549 [24] = assay: Inhibition of colony formation in human A549 cells at 0.5 uM incubated for 48 hrs followed by replacement of fresh media every alternative day measured after 7 days by crystal violet staining based clonogenic assay relative to control; values are per cent of control; conditions: A549, 48 h
A549 [25] = assay: Inhibition of gankyrin-proteasome protein-protein interaction in human A549 cells assessed as increase in p53 level at 0.12 to 1 uM measured after 48 hrs by Western blotting analysis; assay type: cell-based; conditions: dose 0.12-1 µM; how it was run: as §1
A549 [26] = assay: Colony formation in human A549 cells at 1 uM incubated for 48 hrs followed by replacement of fresh media every alternative day measured after 7 days by crystal violet staining based clonogenic assay relative to control; conditions: A549, 48 h
A549 [27] = assay: Inhibition of gankyrin-proteasome protein-protein interaction in human A549 cells assessed as increase in Rb level at 0.12 to 1 uM measured after 48 hrs by Western blotting analysis; assay type: cell-based; conditions: dose 0.12-1 µM; how it was run: as §1
A549 [28] = assay: Antitumor activity in human A549 cells cultured as 3D spheroids assessed as fold decrease in spheroid volume at 1 uM measured up to 15 days by inverted microscopic analysis; assay type: functional; conditions: time <= 15 day; how it was run: as §4

Activity [1] | IC50 (A549 [4]) | Activity [5] | remaining at 1 h [7] | Activity [10] | IC50 (MDA-MB-231) | SMILES | Activity (A549 [2]) | Activity (A549 [3]) | IC50 at 72 h [6] | Activity (A549 [8]) | Activity (A549 [9]) | Activity (A549 [11]) | Activity (A549 [12]) | Activity (A549 [13]) | also measured
Active | 5.5 µM | Active | 73% | Active | 83.2 µM | Cc1ccc(NC(=S)CCCn2cc(-c3ccc(C(F)(F)F)cc3)nn2)cc1 | Active | Active | > 100 µM | Active | Dde | Active | Active | Dde | fold change (FC) (A549 [14]): 3.5; fold change (FC) (A549 [15]): 3.3
Active | 0.33 µM | Active | 87% | – | > 100 µM | COC(=O)c1ccc(-c2cn(CCCC(=O)Nc3ccc(-c4ccccc4)cc3)nn2)cc1 | Active | Active | > 100 µM | Active | Dde | Active | Active | Dde | growth, % of control at 0.3 µM (A549 [16]): 44.6%; Activity (A549 [17]): Active; Activity (A549 [18]): Active; fold change (FC) (A549 [19]): 3.6; Activity (A549 [20]): Active; Activity [21]: Active; fold change (FC) (A549 [22]): 2.4
Active | 1 µM | Active | 80% | Active | > 100 µM | FC(F)(F)c1ccc(-c2cn(CCCC(=S)Nc3ccc(-c4ccccc4)cc3)nn2)cc1 | Active | Active | > 100 µM | Active | Dde | – | – | Dde | fold change (FC) (A549 [23]): 3.8; growth, % of control at 0.5 µM (A549 [24]): 83.8%; Activity (A549 [25]): Active; growth, % of control at 1 µM (A549 [26]): 61.4%; Activity (A549 [27]): Active; fold change (FC) (A549 [28]): 4
